According to paper PMC5613298 (Biochemistry and Biophysics Reports, 2016):
Read-outs that look alike come from different tables or passages of the source. Blank lines part the entries; values can stand above or below the molecule they belong to. Starred links: 1 amine or outer side, 2 acyl side, 3 side chain; linkers in the order of their positions; H or OH if unused. Non-standard residues stand in square brackets, D forms with d. Residues, ends and D or L forms follow the SMILES beside them. Trp(7-aza) = N[C@@H](Cc1c[nH]c2ncccc12)C(=O)O; X1 = O=C([C@H](Cc1n[nH]c2ncccc12)N[*:1])[*:2]

What was measured:
[1] = steady-state absorption and emission spectroscopy, free in solution; assay type: physicochemical; conditions: for λabs: neutral water; for λem, normal / N(1)-H emission: neutral water (peptides: neutral Tris buffer); for λem, second band (N(2)-H emission) / λem, third band (N(7)-H tautomer emission): neutral water / neutral Tris buffer
How it was run: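 Absorption recorded on a UV-vis spectrophotometer. Emission recorded on a fluorimeter with wavelength-calibrated excitation and emission response. Peptide concentration was set spectrophotometrically from the extinction coefficient of its single Trp or Trp-analogue residue.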

[2] = time-resolved fluorescence; assay type: physicochemical
How it was run: (§1)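 Lifetimes measured by time-correlated single-photon counting, with two sources. One used hydrogen-lamp excitation (about 300 ps resolution). The other used 310 nm third-harmonic excitation from 930 nm femtosecond pulses (82 MHz) with a microchannel-plate detector (about 15 ps resolution). Emission was collected at right angles through a 54.7° polarizer. Decays were fitted to sums of exponentials with the instrument response deconvolved.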

[3] = cited from earlier work
[4] = cited from earlier work; remark: listed apart in the source
[5] = biological target: T1, bovine brain calmodulin (CaM) (Bos taurus, UniProt P62157); assay: CaM binding by fluorescence titration; conditions: for increase in CaM binding affinity on replacing Trp: relative to Baa (210±10 pM)
[6] = biological target: T1, bovine brain calmodulin (CaM); assay: steady-state emission spectra upon titration with CaM; assay type: binding; conditions: for λem, N(1)-H emission: bound to CaM, pH 7.5 Tris buffer; for environment around Trp analogue upon binding CaM: deduced from steady-state emission; for λabs: in presence of CaM
How it was run: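 Peptide at 1 µM in 5 mM Tris-HCl, pH 7.5, 1.0 mM CaCl₂, 25 °C. CaM added stepwise to 6 µM final, with 1 min stirring and 10 min equilibration per step. Full emission spectra recorded on a calibrated fluorimeter, corrected for dilution, each an average of three replicates. Peptide and CaM concentrations were set from Trp and Tyr absorption extinction coefficients.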

CD spectrum = assay type: physicochemical; conditions: Fig. S2
[7] = biological target: T1, bovine brain calmodulin (CaM); assay: time-resolved fluorescence; assay type: binding; conditions: peptide-CaM complex, ±0.03 ns uncertainty
How it was run: as §1

[8] = free, neutral water, λmon 320 nm, ±0.03 ns uncertainty
[9] = free, neutral water, λmon 550 nm, ±0.03 ns uncertainty
[10] = free, neutral water, λmon not given, ±0.03 ns uncertainty
[11] = free, neutral water, λmon 380 nm
[12] = free, neutral water, λmon 380 nm, ±0.03 ns uncertainty
[13] = free, neutral water, λmon 540 nm, ±0.03 ns uncertainty

λabs [1]: 295 nm | λem, normal / N(1)-H emission [1]: 335 nm | λem, second band (N(2)-H emission) [1]: 370 nm | λem, third band (N(7)-H tautomer emission) [1]: 495 nm | τ [2, 8]: 0.22 ns | τ ([2]; free, neutral water, λmon 400 nm, ±0.03 ns uncertainty): 10.10 ns | τ, decay component [2, 9]: 1.30 ns | τ, rise component [2, 9]: 0.21 ns
Molecule: c1cnc2[nH]ncc2c1 [2,7-diazaindole]

λabs [1]: 288 nm | λem, normal / N(1)-H emission [1]: 386 nm | τ [2, 10]: 0.91 ns
Molecule: c1cnc2[nH]ccc2c1 [7-azaindole]
lifetime ([3]; in DMSO): 9.3 ns | lifetime ([3]; in acetonitrile): 5.7 ns

Molecule: N[C@@H](Cc1n[nH]c2ncccc12)C(=O)O [(2,7-aza)Trp, 2,7-diazatryptophan]
λabs [1]: 300 nm | λem, normal / N(1)-H emission [1]: 340 nm | λem, second band (N(2)-H emission) [1]: 380 nm | λem, third band (N(7)-H tautomer emission) [1]: 500 nm | N(7)-H tautomer emission ([4]; water rich environments): 500 nm | increase in CaM binding affinity on replacing Trp [5]: 4.7 times | τ [2, 8]: 0.26 ns | percentage of τ component 1 [2, 11]: 12% | percentage of τ component 2 [2, 11]: 88% | τ, component 1 [2, 12]: 0.27 ns | τ, component 2 [2, 12]: 10.07 ns | τ, decay component [2, 13]: 0.58 ns | τ, rise component [2, 13]: 0.26 ns

Molecule: CC(=O)N[C@@H](CC(C)C)C(=O)N[C@@H](CCCCN)C(=O)N[C@@H](Cc1n[nH]c2ncccc12)C(=O)N[C@@H](CCCCN)C(=O)N[C@@H](CCCCN)C(=O)N[C@@H](CC(C)C)C(=O)N[C@@H](CC(C)C)C(=O)N[C@@H](CCCCN)C(=O)N[C@@H](CC(C)C)C(=O)N[C@@H](CC(C)C)C(=O)N[C@@H](CCCCN)C(=O)N[C@@H](CCCCN)C(=O)N[C@@H](CC(C)C)C(=O)N[C@@H](CC(C)C)C(=O)N[C@@H](CCCCN)C(=O)N[C@@H](CC(C)C)C(=O)NCC(N)=O [(2,7-aza)Trp-Baa] (Ac-LK[X1]KKLLKLLKKLLKLG-NH2)
λabs [1]: 300 nm | λem, normal / N(1)-H emission [1]: 340 nm | λem, second band (N(2)-H emission) [1]: 380 nm | λem, third band (N(7)-H tautomer emission) [1]: 500 nm | λem, N(1)-H emission ([6]; 1.0 mM CaCl2): 340 nm | environment around Trp analogue upon binding CaM [6]: water scant environment | λabs [6]: 300 nm | change of N(1)-H emission at 340 nm upon titration with CaM ([6]; pH 7.5 Tris, 1.0 mM CaCl2): increase of the N(1)-H emission | secondary structure by CD (CD spectrum): α-helix structure | Kd [5]: 0.045 ± 0.002 nM | τ, N(1)-H emission lifetime ([7]; λmon 330 nm): 1.10 ns | τ, N(1)-H emission lifetime ([2]; free peptide in water, λmon 330 nm, ±0.03 ns uncertainty): 0.21 ns

Molecule: N[C@@H](Cc1c[nH]c2ncccc12)C(=O)O [(7-aza)Trp, 7-azatryptophan]
λabs [1]: 289 nm | λem, normal / N(1)-H emission [1]: 400 nm | emission maximum ([4]; in tetrahydrofuran): 350 nm | increase in CaM binding affinity on replacing Trp [5]: 1.9 times | τ [2, 10]: 0.65 ns

Molecule: CC(=O)N[C@@H](CC(C)C)C(=O)N[C@@H](CCCCN)C(=O)N[C@@H](Cc1c[nH]c2ncccc12)C(=O)N[C@@H](CCCCN)C(=O)N[C@@H](CCCCN)C(=O)N[C@@H](CC(C)C)C(=O)N[C@@H](CC(C)C)C(=O)N[C@@H](CCCCN)C(=O)N[C@@H](CC(C)C)C(=O)N[C@@H](CC(C)C)C(=O)N[C@@H](CCCCN)C(=O)N[C@@H](CCCCN)C(=O)N[C@@H](CC(C)C)C(=O)N[C@@H](CC(C)C)C(=O)N[C@@H](CCCCN)C(=O)N[C@@H](CC(C)C)C(=O)NCC(N)=O [(7-aza)Trp-Baa] (Ac-LK[Trp(7-aza)]KKLLKLLKKLLKLG-NH2)
λabs [1]: 300 nm | λem, normal / N(1)-H emission [1]: 400 nm | λem, N(1)-H emission ([6]; 1.0 mM CaCl2): 358 nm | environment around Trp analogue upon binding CaM [6]: less polar environment | λabs [6]: 300 nm | secondary structure by CD (CD spectrum): α-helix structure | Kd [5]: 0.109 ± 0.005 nM | τ, normal (N(1)-H) emission lifetime ([7]; λmon 360 nm (text: 358 nm emission)): 7.35 ns | τ, normal (N(1)-H) emission lifetime ([2]; free peptide, neutral Tris buffer, λmon 400 nm, ±0.03 ns uncertainty): 0.65 ns

Molecule: Ac-LKWKKLLKLLKKLLKLG-NH2 [Baa]
secondary structure by CD (CD spectrum): α-helix structure
